Most compounds without a hit are left out; they make up all but 5.9% or so of the library.
KDM4C inh: inhibitors of human demethylase GASC-1 KDM4C; inhibition, % at 12.5 µM; AID 720574; GST-KDM4C 2-372, H3K9me3 peptide, LANCE TR-FRET; actives 0.15% (n = 96,000);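 active = mean replicate inhibition above about 25%, with at least 55% of replicates also reaching it, limit read from the data, passing the limit was not always enough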
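Test system: N-terminal GST-fused human GASC-1 (KDM4C) fragment, residues 2-372; quantity: GASC-1 enzyme at 10 nM final in reaction; dosing: single dose; schedule: 30 min demethylation and 1 h detection at room temperature; signal: LANCE TR-FRET, excitation 340 nm, emissions 618 and 671 nm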
T cruzi growth-1: blocks T. cruzi growth in NIH3T3 culture; T. cruzi beta-gal in NIH3T3, GalScreen luminescence, 90 h; inhibition, % at 8.34 µM; actives 5.9% (n = 77,000); AID 624255;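 active = mean inhibition above about 93%, with at least 55% of replicates each passing it, limit read from the data, passing the limit was not always enough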
IDH1 R132H inh: blocks human IDH1 R132H reductase activity; diaphorase/resazurin fluorescence, 60 min; inhibition, % at 10 µM; actives 0.18% (n = 70,000); O75874; in the data active = inhibition above about 34%;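 note: 0% = DMSO and 100% = no enzyme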
Target sequence (O75874 whole entry R132H): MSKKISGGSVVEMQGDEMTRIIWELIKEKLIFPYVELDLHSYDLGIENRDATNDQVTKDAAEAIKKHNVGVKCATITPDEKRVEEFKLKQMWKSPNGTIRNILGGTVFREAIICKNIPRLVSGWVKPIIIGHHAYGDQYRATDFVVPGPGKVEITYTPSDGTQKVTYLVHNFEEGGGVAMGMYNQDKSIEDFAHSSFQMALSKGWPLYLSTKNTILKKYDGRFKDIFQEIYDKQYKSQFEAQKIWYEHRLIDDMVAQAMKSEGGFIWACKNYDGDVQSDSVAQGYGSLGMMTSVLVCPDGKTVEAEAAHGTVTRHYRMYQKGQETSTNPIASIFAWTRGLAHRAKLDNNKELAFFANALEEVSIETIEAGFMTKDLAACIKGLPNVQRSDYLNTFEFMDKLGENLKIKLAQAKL
Pf Dd2 growth: blocks growth of Plasmodium falciparum Dd2 parasites; AID 1159554; actives 2.3% (n = 94,000); P. falciparum Dd2 growth, SYBR Green, 72 h; hits give low values; activity change, % at 10 µM; in the data active = activity change below about -80%
T cruzi growth-2: Trypanosoma cruzi proliferation inhibition. shares compounds with T cruzi growth-1. T. cruzi beta-gal in NIH3T3, GalScreen luminescence, 90 h. inhibition, % at 8.35 µM. actives 72% (n = 5,600);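 active = mean replicate inhibition above about 95% and at least 55% of replicates individually reaching it, limit read from the data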
T cruzi growth-3: blocks T. cruzi growth in NIH3T3 host cells. shares compounds with T cruzi growth-1. T. cruzi beta-gal in NIH3T3, GalScreen luminescence, 90 h. inhibition, % at 2.09 µM. actives 21% (n = 5,600);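 active = mean inhibition above about 95%, with at least 55% of replicates also reaching it, limit read from the data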;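 note: plate controls were neutral control median for no effect and positive control median for full effect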
3T3 cytotox: cytotoxicity in mouse NIH/3T3 fibroblasts; shares compounds with T cruzi growth-1; NIH/3T3 viability, CellTiter-Glo ATP luminescence, 90 h; cytotoxicity (signal decrease), % at 8.35 µM; actives 14% (n = 5,600);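 active = mean signal decrease across replicates above about 35% based on untreated-well scatter, with enough replicates individually passing, limit read from the data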;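 note: 0% = median of neutral control wells and 100% = median of positive control wells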
3T3 cytotox 2: NIH/3T3 (mouse) viability loss | shares compounds with T cruzi growth-1 | NIH/3T3 viability, CellTiter-Glo ATP luminescence, 90 h | inhibition, % at 24.9 µM | actives 56% (n = 5,600);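 active = mean loss of cell viability signal at or above a set limit, and enough replicates individually reaching it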;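 note: 0% = median of neutral control wells and 100% = median of positive control wells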
* marks the source's active call; other numbers are inactive results.

How did C[C@H](CO)N1C[C@H](C)[C@@H](CN(C)S(=O)(=O)c2cccs2)OCCCC[C@H](C)Oc2ccc(NC(=O)Nc3ccc(C(F)(F)F)cc3)cc2C1=O do in these assays?
KDM4C inh: 1; T cruzi growth-1: 97*; IDH1 R132H inh: -1; Pf Dd2 growth: -46; T cruzi growth-2: 102*; T cruzi growth-3: 117*; 3T3 cytotox: 33; 3T3 cytotox 2: 26*

What do the screens show for `CCCC#Cc1ccc2c(c1)O[C@@H](CN(C)C(=O)c1ccccc1F)[C@@H](C)CN([C@H](C)CO)S2(=O)=O`?
KDM4C inh: -1; T cruzi growth-1: 66; IDH1 R132H inh: 1; Pf Dd2 growth: -77

How did C[C@@H]1CCCCO[C@H](CN(C)Cc2ccc(C(F)(F)F)cc2)[C@H](C)CN([C@@H](C)CO)C(=O)c2cc(NC(=O)Nc3ccc4c(c3)OCO4)ccc2O1 do in these assays?
KDM4C inh: -2; T cruzi growth-1: 83; IDH1 R132H inh: -2; Pf Dd2 growth: -80

Results for C[C@@H]1CN([C@H](C)CO)S(=O)(=O)c2ccc(C#CC(C)(C)O)cc2O[C@@H]1CN(C)C(=O)C1CC1 ?
KDM4C inh: -2; T cruzi growth-1: -21; IDH1 R132H inh: 0; Pf Dd2 growth: 21

How did C[C@H](O)C#Cc1ccc([C@@H]2[C@@H](CO)N3CCCCN(C(=O)c4ccc5c(c4)OCO5)C[C@@H]23)cc1 do in these assays?
KDM4C inh: 11; T cruzi growth-1: 97*; Pf Dd2 growth: 4; T cruzi growth-2: 105*; T cruzi growth-3: 32; 3T3 cytotox: 31; 3T3 cytotox 2: 44*

How did CCC(=O)NC[C@H]1[C@@H](c2ccc(C3=CCCCC3)cc2)[C@@H](CO)N1C(=O)C1CC1 do in these assays?
KDM4C inh: 1; Pf Dd2 growth: -5

Results for C[C@H](CO)N1C[C@H](C)[C@@H](CN(C)Cc2ccc(-c3ccccc3)cc2)Oc2ccc(NC(=O)Nc3cccc4ccccc34)cc2C1=O ?
KDM4C inh: 0; T cruzi growth-1: 102*; Pf Dd2 growth: -16; T cruzi growth-2: 106*; T cruzi growth-3: 72; 3T3 cytotox: 9; 3T3 cytotox 2: 28

Results for COCC(=O)N1CCCCN2[C@@H](CO)[C@H](c3ccc(C#Cc4cccnc4)cc3)[C@@H]2C1 ?
KDM4C inh: 0; T cruzi growth-1: 99*; Pf Dd2 growth: 21; T cruzi growth-2: 93; T cruzi growth-3: 36; 3T3 cytotox: 13; 3T3 cytotox 2: 22

What do the screens show for `C[C@@H]1CN([C@H](C)CO)C(=O)c2cc(NC(=O)Nc3ccccc3)ccc2O[C@@H](C)CCCCO[C@@H]1CN(C)CC1CCCCC1`?
KDM4C inh: -1; T cruzi growth-1: 87; IDH1 R132H inh: -1; Pf Dd2 growth: inconclusive

How did N#Cc1ccc(-c2ccc([C@@H]3[C@H](CO)N4CCCCN(S(=O)(=O)c5ccccc5)C[C@@H]34)cc2)cc1 do in these assays?
KDM4C inh: 0; T cruzi growth-1: inconclusive; Pf Dd2 growth: -6; T cruzi growth-2: 77; T cruzi growth-3: 42; 3T3 cytotox: 10; 3T3 cytotox 2: 44*

What do the screens show for `CC(C)CC#Cc1ccc([C@H]2[C@H]3CN(C(=O)c4ccc5c(c4)OCO5)CCCCN3[C@H]2CO)cc1`?
KDM4C inh: 0; T cruzi growth-1: 113*; Pf Dd2 growth: -35; T cruzi growth-2: 101*; T cruzi growth-3: 78; 3T3 cytotox: 14; 3T3 cytotox 2: 104*

What do the screens show for `C[C@H](CO)N1C[C@H](C)[C@H](CN(C)C(=O)Cc2ccncc2)Oc2cc(C#CC3CCCC3)ccc2S1(=O)=O`?
KDM4C inh: 0; T cruzi growth-1: 116*; Pf Dd2 growth: -79; T cruzi growth-2: 109*; T cruzi growth-3: 63; 3T3 cytotox: 34; 3T3 cytotox 2: 33*

Assay outcomes as filed in PubChem BioAssay.
